ChEMBL document CHEMBL3992520, “Development of the First Two-Pore Domain Potassium Channel TWIK-Related K+ Channel 1-Selective Agonist Possessing in Vivo Antinociceptive Activity” (J Med Chem, 2017)

How the values were obtained:
[1] = biological target: Potassium channel subfamily K member 9 (Homo sapiens) (UniProt Q9NPC2); assay: Agonist activity at TASK3 (unknown origin) expressed in HEK293 cells assessed as increase in K+ current at 100 uM measured at +60 mV by whole-cell patch clamp method relative to control; format: cell-based
Sequence of Potassium channel subfamily K member 9 (Homo sapiens) (Q9NPC2 whole entry): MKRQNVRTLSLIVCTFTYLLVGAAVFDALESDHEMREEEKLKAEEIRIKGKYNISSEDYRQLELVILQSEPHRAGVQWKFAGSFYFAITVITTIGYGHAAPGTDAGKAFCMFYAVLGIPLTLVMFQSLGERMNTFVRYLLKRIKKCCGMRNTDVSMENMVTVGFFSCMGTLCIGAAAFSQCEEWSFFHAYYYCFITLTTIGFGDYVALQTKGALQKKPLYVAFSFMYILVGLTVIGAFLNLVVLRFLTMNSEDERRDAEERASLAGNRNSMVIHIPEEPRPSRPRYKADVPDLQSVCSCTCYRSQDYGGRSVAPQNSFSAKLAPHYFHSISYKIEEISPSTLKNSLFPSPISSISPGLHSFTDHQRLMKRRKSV

[2] = biological target: T1, Potassium channel subfamily K member 4 (Homo sapiens) (UniProt Q9NYG8); assay: Agonist activity at TRAAK (unknown origin) expressed in HEK293 cells assessed as increase in K+ current at 100 uM measured at +60 mV by whole-cell patch clamp method relative to control; format: cell-based
T1 sequence (whole entry): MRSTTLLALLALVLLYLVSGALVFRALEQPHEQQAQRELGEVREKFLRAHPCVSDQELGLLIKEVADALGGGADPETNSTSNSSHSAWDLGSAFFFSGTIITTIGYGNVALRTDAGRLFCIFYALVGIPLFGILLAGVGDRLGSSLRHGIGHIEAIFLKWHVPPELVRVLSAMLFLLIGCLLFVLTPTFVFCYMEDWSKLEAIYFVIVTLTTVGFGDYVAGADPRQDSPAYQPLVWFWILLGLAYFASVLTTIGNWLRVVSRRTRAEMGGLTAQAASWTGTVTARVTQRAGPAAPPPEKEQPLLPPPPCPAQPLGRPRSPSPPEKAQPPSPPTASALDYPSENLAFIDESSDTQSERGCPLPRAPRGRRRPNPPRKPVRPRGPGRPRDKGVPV

[3] = biological target: T2, Potassium channel subfamily K member 2 (Homo sapiens) (UniProt O95069); assay: Agonist activity at human TREK1 expressed in HEK293 cells assessed as increase in K+ current at 100 uM measured at +60 mV by whole-cell patch clamp method relative to control; format: cell-based
T2 sequence (whole entry): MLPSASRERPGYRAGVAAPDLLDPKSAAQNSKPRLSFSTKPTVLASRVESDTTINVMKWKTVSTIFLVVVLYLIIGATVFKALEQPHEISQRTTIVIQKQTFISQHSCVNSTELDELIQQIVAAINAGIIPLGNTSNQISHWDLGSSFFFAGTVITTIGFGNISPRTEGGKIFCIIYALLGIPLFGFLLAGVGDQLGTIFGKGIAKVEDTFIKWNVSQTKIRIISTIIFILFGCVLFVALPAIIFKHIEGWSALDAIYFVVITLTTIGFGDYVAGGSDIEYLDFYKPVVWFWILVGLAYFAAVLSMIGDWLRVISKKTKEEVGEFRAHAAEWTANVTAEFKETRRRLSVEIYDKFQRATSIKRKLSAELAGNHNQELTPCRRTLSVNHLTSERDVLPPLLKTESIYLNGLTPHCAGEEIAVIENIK
Summary of the method: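 Human TREK-1 (kcnk2) in pIRES2-eGFP was stably expressed in HEK-293 cells under G418 selection, and cells were used 4–48 h after plating. Bath (mM): 140 NaCl, 10 TEA-Cl, 5 KCl, 3 MgCl2, 1 CaCl2, 10 HEPES, pH 7.4. Pipette (mM): 155 KCl, 3 MgCl2, 5 EGTA, 10 HEPES, pH 7.2. Holding was −80 mV, with a step to −100 mV then a 400 ms ramp to +60 mV every 5 s. Read-out was the ratio Imax/I0 taken from I/V curves. Stocks were 20 mM in DMSO.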

[4] = biological target: T2, Potassium channel subfamily K member 2 (Homo sapiens); assay: Agonist activity at human TREK1 expressed in xenopus oocytes assessed as increase in K+ current at 20 uM measured at 0 mV by double microelectrode method relative to control; format: cell-based
Mus musculus [5] = assay: Antinociceptive activity in CD1 mouse assessed as inhibition of acetic acid-induced writhes at 10 mg/kg, sc pretreated for 15 mins followed by acetic acid challenge measured within 20 mins relative to control; format: functional
Summary of the method: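 Male CD1 mice (20-25 g), n=8 per group, dosed at 10 mg/kg s.c. or with vehicle (5% Tween 80 in 0.9% saline). Dosing was 15 min before i.p. 0.6% acetic acid (10 mL/kg). Abdominal writhes were counted for 20 min. Effect = (mean control writhes − mean test writhes)/mean control writhes ×100.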

Mus musculus [6] = assay: Antinociceptive activity in CD1 mouse assessed as increase in thermal-stimulus induced paw withdrawal latency at 60 mg/kg, sc measured after 30 mins by hot plate method relative to control; format: functional
Summary of the method: (§1)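 Male CD1 mice (20-25 g), n=8 per group, given 60 mg/kg s.c. After 5 min acclimatization on a plate at room temperature, mice were placed on a 52 °C hotplate. Latency to forepaw or hindpaw licking or hindpaw flicking was recorded, with a 30 s cut-off. Latency was taken after two consecutive stable baselines, then 30 and 45 min post-dose. Effect = (postdrug − predrug latency)/predrug latency ×100.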

Mus musculus [7] = assay: Antinociceptive activity in CD1 mouse assessed as increase in thermal-stimulus induced paw withdrawal latency at 60 mg/kg, sc measured after 45 mins by hot plate method relative to control; format: functional; summary of the method: as §1
Mus musculus [8] = assay: Antinociceptive activity in wild-type C57Bl/6J mouse assessed as increase in thermal-stimulus induced paw withdrawal latency at 60 mg/kg, sc measured after 30 mins by hot plate method relative to control; format: functional
Summary of the method: (§2)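 TREK-1−/− and wild-type C57Bl/6J littermates came from heterozygous crosses, n=7. Dose was 60 mg/kg s.c. The 52 °C hotplate measured paw-lick latency, 30 s cut-off, with baseline from two stable pre-dose latencies.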

Mus musculus [9] = assay: Antinociceptive activity in wild-type C57Bl/6J mouse assessed as increase in thermal-stimulus induced paw withdrawal latency at 60 mg/kg, sc measured after 45 mins by hot plate method relative to control; format: functional; summary of the method: as §2
Mus musculus [10] = assay: Antinociceptive activity in TREK1 deficient C57Bl/6J mouse assessed as increase in thermal-stimulus induced paw withdrawal latency at 60 mg/kg, sc measured after 30 mins by hot plate method relative to control; format: functional; summary of the method: as §2
Mus musculus [11] = assay: Antinociceptive activity in TREK1 deficient C57Bl/6J mouse assessed as increase in thermal-stimulus induced paw withdrawal latency at 60 mg/kg, sc measured after 45 mins by hot plate method relative to control; format: functional; summary of the method: as §2
Mus musculus [12] = assay: In vivo activation of TREK1 in C57Bl/6J mouse assessed as increase in thermal-stimulus induced paw withdrawal latency at 60 mg/kg, sc measured after 30 mins by hot plate method relative to control; format: functional; summary of the method: as §2
Mus musculus [13] = assay: In vivo activation of TREK1 in C57Bl/6J mouse assessed as increase in thermal-stimulus induced paw withdrawal latency at 60 mg/kg, sc measured after 45 mins by hot plate method relative to control; format: functional; summary of the method: as §2
[14] = biological target: T3, Potassium channel subfamily K member 10 (Homo sapiens) (UniProt P57789); assay: Agonist activity at TREK-2 (unknown origin) expressed in HEK293 cells assessed as increase in K+ current at 100 uM measured at +60 mV by whole-cell patch clamp method relative to control; format: cell-based
T3 sequence (whole entry): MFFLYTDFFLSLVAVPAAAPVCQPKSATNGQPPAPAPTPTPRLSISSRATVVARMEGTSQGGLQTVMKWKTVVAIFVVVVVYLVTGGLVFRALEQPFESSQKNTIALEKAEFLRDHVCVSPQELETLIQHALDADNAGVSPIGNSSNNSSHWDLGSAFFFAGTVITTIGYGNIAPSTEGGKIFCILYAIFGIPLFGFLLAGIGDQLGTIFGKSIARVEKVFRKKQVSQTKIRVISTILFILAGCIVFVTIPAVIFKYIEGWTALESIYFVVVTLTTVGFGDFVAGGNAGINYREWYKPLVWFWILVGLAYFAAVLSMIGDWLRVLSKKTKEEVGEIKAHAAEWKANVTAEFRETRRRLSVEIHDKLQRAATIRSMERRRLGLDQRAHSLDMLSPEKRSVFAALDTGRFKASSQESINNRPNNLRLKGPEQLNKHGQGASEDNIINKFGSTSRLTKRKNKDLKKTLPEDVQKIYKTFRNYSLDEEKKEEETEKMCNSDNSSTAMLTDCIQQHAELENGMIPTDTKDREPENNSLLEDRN

Liver [15] = assay: Drug level in rat liver microsomes treated with at 40 mM (E)-ethyl 2-cyano-3-(furan-3-yl)acrylate measured after 24 hrs by HPLC analysis; format: ADME, microsome; conditions: 40000 µM
Summary of the method: (§3)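 Incubation mix: rat liver microsomes (20 mg/mL stock), phosphate buffer pH 7.4 and NADPH (40 mM stock). Drug was added from a 40 mM DMSO stock. Samples were vortexed and incubated at 37 °C with stirring.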

Liver [16] = assay: Drug level in rat liver microsomes treated with at 40 mM (E)-ethyl 2-cyano-3-(1H-indol-2-yl)acrylate measured after 24 hrs by HPLC analysis; format: ADME, microsome; conditions: 40000 µM; summary of the method: as §3

| fold change (FC) [1] | fold change (FC) [2] | fold change (FC) [3] | fold change (FC) [4] | fold change (FC) [14] | Drug metabolism (Liver [15]) | Drug metabolism (Liver [16]) | SMILES | inhibition in vivo at 10 mg/kg (Mus musculus [5]) | Activity (Mus musculus [6]) | Activity (Mus musculus [7]) | Activity (Mus musculus [8]) | Activity (Mus musculus [9]) | Activity (Mus musculus [10]) | Activity (Mus musculus [11]) | Activity (Mus musculus [12]) | Activity (Mus musculus [13]) |
| --- | --- | --- | --- | --- | --- | --- | --- | --- | --- | --- | --- | --- | --- | --- | --- | --- |
| 1 | 1.1 | 4.53 | 1.43 | 1.8 | Metabolite_Detected |  | N#C/C(=C\c1ccoc1)C(=O)O | 30.7% | 56.4% | 119.5% | 121.2% | 93.5% | 78.1% | 75.4% | 36.6% | 19% |
|  |  | 1.18 | 2.44 |  |  | Metabolite_Detected | N#C/C(=C\c1cc2ccccc2[nH]1)C(=O)O | 25.8% |  |  |  |  |  |  |  |  |
